How the values were obtained:
[1] = tested on: Rattus norvegicus; experiment: Evaluated for neuroleptic-like property using open-field test in rats(increase in ambulation at 3 to 20 mg/kg on peroral administration; value may range from 11.9 to 23.1; type: functional; conditions: dose mg/kg 3-20, route oral
[2] = Toxicity on peroral administration to mice; type: organism-based; conditions: mouse, in vivo, po
Procedure, shortened: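 Oral dosing to mice, eight per group; LD50 calculated by Litchfield-Wilcoxon method.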

[3] = Ratio of muscle relaxant action to antifighting effect; type: functional
Procedure, shortened: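 Muscle relaxation was measured by traction test in mice (eight per group), 1 h after oral dosing. Forepaws were placed on a horizontal wire bar 30 cm high. Failure to bring the hind feet onto the wire within 5 s counted as relaxation. This action was set in ratio with the antifighting effect.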

[4] = tested on: Mus musculus; experiment: Evaluated for hypothermic activity in mice at 30 mg/kgo n peroral administration; type: functional; conditions: dose 30 mg/kg; route oral
Procedure, shortened: (§1)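 Six mice per group were dosed orally 1 h before testing. Rectal temperature was read with an electronic thermometer. Results are given as degrees of hypothermia (Δt °C) versus an untreated group.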

[5] = tested on: Mus musculus; experiment: Anti-morphine activity against morphine-induced Straub''s tail reaction in mice expressed as % inhibition at 25 mg/kg peroral administration; type: functional; conditions: route oral
Procedure, shortened: (§2)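 Six mice per group received test compounds orally 1 h before morphine (20 mg/kg ip). Straub's tail reaction was scored as the index of morphine's CNS stimulant action.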

[6] = tested on: Rattus norvegicus; experiment: Evaluated for neuroleptic-like property using anti-methamphetamine test in rats on peroral administration; type: functional; conditions: po
Procedure, shortened: (§3)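 Groups of six rats were dosed orally, then given methamphetamine 5 mg/kg ip 1 h later. Stereotypy was scored 0–4: sleep/eyes closed 0, motionless/eyes open 1, moving around cage 2, sniffing 3, continuous licking or gnawing 4. ED50 was the dose halving mean score versus controls, with 95% confidence limits.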

[7] = tested on: Mus musculus; experiment: Anti-fighting potency against foot shock induced fighting behavior in mice expressed as % inhibition at 25 mg/kg peroral administration; type: functional; conditions: route oral
[8] = tested on: Mus musculus; experiment: Anti-morphine activity against the morphine-induced Straub's tail reaction in mice on peroral administration; type: functional; conditions: po
Procedure, shortened: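 Mice, six per group, dosed orally with test compound 1 h before morphine (20 mg/kg ip); Straub's tail reaction scored as index of morphine CNS stimulation.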

[9] = tested on: Mus musculus; experiment: Cataleptogenic action in mice on peroral administration; value may range from 30 to 71; type: functional; conditions: po
Procedure, shortened: (§4)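 Six mice per group were dosed orally 1 h before testing. Forepaws were placed on a horizontal steel bar to force an abnormal posture. Holding the posture over 30 s counted as catalepsy. ED50 was the dose giving catalepsy in 50% of animals, with 95% confidence limits.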

[10] = tested on: Mus musculus; experiment: Evaluated for hypothermic activity in mice at 30 mg/kg on peroral administration; type: functional; conditions: route oral; procedure, shortened: as §1
[11] = tested on: Rattus norvegicus; experiment: Evaluated for neuroleptic-like property using open-field test in rats(increase in ambulation at 3 to 20 mg/kg on peroral administration; type: functional; conditions: dose mg/kg 3-20, route oral
[12] = tested on: Mus musculus; experiment: Cataleptogenic action in mice on peroral administration; type: functional; conditions: po; procedure, shortened: as §4
[13] = tested on: Rattus norvegicus; experiment: Evaluated for neuroleptic-like property using open-field test in rats(increase in ambulation at 3 to 20mg/kg on peroral administration; value may range from 8.1 to 13.2; type: functional; conditions: po
[14] = tested on: Rattus norvegicus; experiment: Evaluated for neuroleptic-like property using anti-methamphetamine test in rats on peroral administration; value may range from 20 to 79; type: functional; conditions: po; procedure, shortened: as §3
[15] = tested on: Mus musculus; experiment: Cataleptogenic action in mice on peroral administration; value ranges from 26-93; type: functional; conditions: po; procedure, shortened: as §4
[16] = tested on: Mus musculus; experiment: Anti-morphine activity against the morphine-induced Straub''s tail reaction in mice expressed as % inhibition at 25 mg/kg peroral administration; type: functional; conditions: route oral; procedure, shortened: as §2

With Cc1cc2c(cc1OCCCN1CCN(c3ccccc3)CC1)CCC2.Cl.Cl the ED50 [1] was 16.6 mg/kg, the LD50 [2] was over 2000 mg/kg and the Ratio [3] was 5.41. The Delta t [4] was -2.5 °C, the inhibition in vivo at 25 mg/kg [5] was 94% and the ED50 [6] was over 100 mg/kg. For the same molecule, the inhibition in vivo at 25 mg/kg [7] was 83%, the ED50 [8] was 16 mg/kg and the ED50 [9] was 56 mg/kg.

Molecule CN(C)CCCN1c2ccccc2Sc2ccc(Cl)cc21 [CHLORPROMAZINE] has an ED50 [6] of 15 mg/kg, a Delta t [10] of -1.5 and an ED50 [11] of 10.1 mg/kg. The ED50 [12] was 17 mg/kg.

Molecule Cl.Cl.Fc1ccc(N2CCN(CCCOc3ccc4c(c3)CCC4)CC2)cc1 has an ED50 [13] of 10.3 mg/kg, an ED50 [14] of 43 mg/kg and an LD50 [2] of over 2000 mg/kg. For the same molecule, the Ratio [3] was 3.73, the Delta t [10] was -5 °C and the inhibition in vivo at 25 mg/kg [7] was 88%. For the same molecule, the ED50 [15] was 50 mg/kg and the inhibition in vivo at 25 mg/kg [16] was 100%.

Source: ChEMBL document CHEMBL1122329, “Synthesis and antianxiety activity of (omega-piperazinylalkoxy)indan derivatives” (J Med Chem, 1983)
